ChEMBL document CHEMBL2069239, “High DNA affinity of a series of peptide linked diaromatic guanidinium-like derivatives” (J Med Chem, 2012)
Calls of active or inactive are those of the source. The calls are words filed in the database; no cut-off is given here.

Assays:
[1] = test system: Nucleic Acid; assay: Binding affinity to poly(dA).poly(dT) DNA in MES buffer assessed as change in melting temperature by thermal denaturation assay; type: nucleic-acid assay
[2] = test system: Nucleic Acid; assay: Binding affinity to Salmon sperm DNA in phosphate buffer assessed as change in melting temperature by thermal denaturation assay; type: nucleic-acid assay; details: Salmonidae
Method in brief: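 UV melting of salmon sperm DNA (150 μM base) with compound (15 μM), giving a compound:base ratio of 0.1, in 10 mM sodium phosphate buffer at pH 7. Absorbance at 260 nm was followed from 20 to 90 °C at 1 °C/min, collecting five points per °C, in a 1 cm quartz cell.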

[3] = test system: Nucleic Acid; assay: Binding affinity to poly(dA.dT)2 DNA in phosphate buffer assessed as change in melting temperature by thermal denaturation assay
[4] = test system: Nucleic Acid; assay: Binding affinity to poly(dA.dT)2 DNA assessed as large induced CD signal at 0.5 mM by circular dichroism study; type: nucleic-acid assay
[5] = test system: Nucleic Acid; assay: Binding affinity to (AT)4 DNA by SPR analysis; type: nucleic-acid assay
Method in brief: (§1)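 Biosensor analysis against three immobilized DNA hairpin duplexes in degassed MES buffer (10 mM MES, 1 mM EDTA, 92 mM NaCl, 0.0005% v/v P20, pH 6.25) at 25 °C. A ligand concentration series was injected at 20 μL/min for 5 min, then dissociated for 5 min, with NaCl/NaOH regeneration. K was fitted from steady-state RU versus free ligand using a two-site binding equation.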

[6] = test system: Nucleic Acid; assay: Binding affinity to DNA assessed as large induced CD signal at 0.5 mM by circular dichroism study; type: nucleic-acid assay
[7] = test system: Nucleic Acid; assay: Binding affinity to AATT DNA by SPR analysis; type: nucleic-acid assay; method in brief: as §1
[8] = test system: Nucleic Acid; assay: Binding affinity to (GC)4 DNA by SPR analysis; type: nucleic-acid assay; method in brief: as §1
[9] = test system: Nucleic Acid; assay: Binding affinity to poly(dA.dT)2 DNA in phosphate buffer by ITC analysis; type: nucleic-acid assay
Method in brief: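 Calorimetric titration at 25 °C of 2.48 mM compound in 10 mM phosphate buffer into poly(dA·dT)2 in the cell (2 mM). There were 29 injections, spaced 300 s apart. Heat per injection was obtained by integrating the power peak area over time.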

Activity [1]	ΔTm [2] [°C]	Activity [3]	Activity [4]	K [5] [×10⁵ /M]	ΔTm [3] [°C]	Activity [6]	K [7] [×10⁵ /M]	K [8] [×10⁵ /M]	K [9] [×10⁵ /M]	Compound
inactive	1	inactive								N=C(N)Nc1ccc(NC(=O)c2ccc(N)cc2)cc1
	11		Active	18	20	Active	71	< 1		N=C(N)Nc1ccc(NC(=O)c2ccc(NC(=N)N)cc2)cc1
							2.7			N=C(N)Nc1ccc(C(=O)c2ccc(N=C3NCCN3)cc2)cc1
							6.4	< 1		N=C(N)Nc1ccc(Nc2ccc(N=C3NCCN3)cc2)cc1
inactive	2	inactive								Nc1ccc(C(=O)Nc2ccc(NC3=NCCN3)cc2)cc1
				12.2			5.7	6.5		Nc1ccc2cc3ccc(N)cc3nc2c1
	10		Active		26.1	Active			1.54	N=C(N)Nc1ccc(NC(=O)c2ccc(NC3=NCCN3)cc2)cc1
	12.5		Active	47.7	29	Active	93.7	< 1	4.9	O=C(Nc1ccc(NC2=NCCN2)cc1)c1ccc(NC2=NCCN2)cc1
